Source: paper PMC7658073 (Clinical Pharmacokinetics, 2020)

Tests used:
UGT2B7 = molecular target: T1, UGT2B7 (Homo sapiens, UniProt P16662); test: Inhibitory potency towards UGT isoforms: UGT2B7; format: in vitro ADME
T1 sequence (P16662 24-529): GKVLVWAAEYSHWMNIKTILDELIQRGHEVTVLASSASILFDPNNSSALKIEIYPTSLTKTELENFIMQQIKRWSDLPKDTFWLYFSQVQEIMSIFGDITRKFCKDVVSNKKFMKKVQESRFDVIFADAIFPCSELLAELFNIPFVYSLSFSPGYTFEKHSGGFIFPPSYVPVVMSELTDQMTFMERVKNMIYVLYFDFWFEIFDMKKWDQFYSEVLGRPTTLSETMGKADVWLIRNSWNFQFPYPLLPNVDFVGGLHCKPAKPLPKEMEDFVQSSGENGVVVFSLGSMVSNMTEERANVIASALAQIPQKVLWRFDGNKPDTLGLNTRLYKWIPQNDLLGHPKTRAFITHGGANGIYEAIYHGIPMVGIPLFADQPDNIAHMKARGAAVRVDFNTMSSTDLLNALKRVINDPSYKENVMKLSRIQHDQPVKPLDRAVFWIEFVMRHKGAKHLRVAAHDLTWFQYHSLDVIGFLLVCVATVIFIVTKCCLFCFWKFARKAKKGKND

MATE1 = molecular target: T2, MATE1 (Homo sapiens, UniProt Q96FL8); test: Inhibitory potency towards MATE1; format: in vitro ADME
T2 sequence (Q96FL8 1-570): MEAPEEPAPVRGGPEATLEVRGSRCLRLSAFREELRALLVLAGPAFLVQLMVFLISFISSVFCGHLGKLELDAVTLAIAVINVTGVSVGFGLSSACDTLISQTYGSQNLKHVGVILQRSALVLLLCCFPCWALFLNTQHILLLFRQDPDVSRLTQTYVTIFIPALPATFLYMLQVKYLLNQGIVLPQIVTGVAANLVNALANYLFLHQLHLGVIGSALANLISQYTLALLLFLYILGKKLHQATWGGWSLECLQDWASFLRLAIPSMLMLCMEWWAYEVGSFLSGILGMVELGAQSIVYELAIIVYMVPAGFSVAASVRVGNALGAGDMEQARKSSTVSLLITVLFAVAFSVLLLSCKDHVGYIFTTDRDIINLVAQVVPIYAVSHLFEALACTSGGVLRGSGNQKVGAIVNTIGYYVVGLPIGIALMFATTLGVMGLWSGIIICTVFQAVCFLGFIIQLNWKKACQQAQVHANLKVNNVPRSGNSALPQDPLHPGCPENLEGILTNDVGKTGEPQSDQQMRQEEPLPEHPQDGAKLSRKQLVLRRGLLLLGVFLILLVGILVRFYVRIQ

[1] = cited from earlier work
OATP1B1 = molecular target: T3, OATP1B1 (Homo sapiens, UniProt Q9Y6L6); test: Inhibitory potency towards OATP1B1; format: in vitro ADME
T3 sequence (Q9Y6L6 1-691): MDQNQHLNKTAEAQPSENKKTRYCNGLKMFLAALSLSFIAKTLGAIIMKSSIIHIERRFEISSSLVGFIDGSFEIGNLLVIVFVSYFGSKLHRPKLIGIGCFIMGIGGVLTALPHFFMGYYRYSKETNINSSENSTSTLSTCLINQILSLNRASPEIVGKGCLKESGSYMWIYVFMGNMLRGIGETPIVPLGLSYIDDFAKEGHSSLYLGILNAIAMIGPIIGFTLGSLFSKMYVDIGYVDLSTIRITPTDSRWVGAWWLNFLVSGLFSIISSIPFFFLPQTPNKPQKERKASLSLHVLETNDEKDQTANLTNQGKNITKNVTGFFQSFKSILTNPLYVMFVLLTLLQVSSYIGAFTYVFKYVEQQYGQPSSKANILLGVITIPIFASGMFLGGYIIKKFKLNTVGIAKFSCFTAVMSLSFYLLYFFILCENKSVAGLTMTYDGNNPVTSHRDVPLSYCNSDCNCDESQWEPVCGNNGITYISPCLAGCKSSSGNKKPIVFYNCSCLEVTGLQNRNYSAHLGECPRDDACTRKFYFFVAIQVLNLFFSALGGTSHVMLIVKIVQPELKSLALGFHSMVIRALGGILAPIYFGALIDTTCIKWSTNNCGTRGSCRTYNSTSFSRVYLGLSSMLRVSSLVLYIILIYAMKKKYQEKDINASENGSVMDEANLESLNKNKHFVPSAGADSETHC

[2] = Phase I DDI study with omeprazole and magnesium/aluminum hydroxide; format: in vivo, human
Method in brief: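 Randomized, open-label, three-fold crossover in healthy men. Test compound 5 mg single oral dose given fasting: alone; with omeprazole 40 mg QD for 5 days (pre- and co-dosed); or with a single 10 mL magnesium hydroxide 600 mg/aluminum oxide 900 mg antacid.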

[3] = Phase I DDI study with digoxin; format: in vivo, human; conditions: with digoxin 0.375 mg QD vs vericiguat 10 mg alone, fed
[4] = Phase I DDI study with sacubitril/valsartan; format: in vivo, human; conditions: administered with sacubitril/valsartan
OAT3 = molecular target: T4, OAT3 (Homo sapiens, UniProt Q8TCC7); test: Inhibitory potency towards OAT3; format: in vitro ADME
T4 sequence (Q8TCC7 1-542): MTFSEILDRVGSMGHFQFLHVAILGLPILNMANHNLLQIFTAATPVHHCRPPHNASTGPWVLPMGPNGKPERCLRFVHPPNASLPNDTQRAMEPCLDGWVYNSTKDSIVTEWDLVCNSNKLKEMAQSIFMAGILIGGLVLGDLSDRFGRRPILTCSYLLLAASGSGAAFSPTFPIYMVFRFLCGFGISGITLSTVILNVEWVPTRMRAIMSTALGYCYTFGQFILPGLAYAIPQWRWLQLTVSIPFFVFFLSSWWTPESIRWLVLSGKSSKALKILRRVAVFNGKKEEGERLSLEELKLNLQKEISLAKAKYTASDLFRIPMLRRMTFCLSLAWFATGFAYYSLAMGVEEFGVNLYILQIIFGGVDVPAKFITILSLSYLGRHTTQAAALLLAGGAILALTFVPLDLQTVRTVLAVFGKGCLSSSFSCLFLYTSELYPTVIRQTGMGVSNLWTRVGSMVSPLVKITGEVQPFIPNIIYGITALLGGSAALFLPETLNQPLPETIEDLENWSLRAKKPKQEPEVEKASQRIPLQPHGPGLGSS

[5] = Phase I DDI study with ketoconazole; format: in vivo, human
Method in brief: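 Randomized, open-label, two-fold crossover in healthy men. Ketoconazole 200 mg BID orally for 3 days, given before and with a single oral 1.25 mg dose of test compound, fed, versus test compound alone.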

[6] = pre- and co-administration of omeprazole vs vericiguat alone
[7] = with ketoconazole 200 mg BID vs vericiguat 1.25 mg SD alone, fed

IC50 (UGT2B7): > 50 µM | IC50 (MATE1): > 10 µM | IC50 (OATP1B1): ~16 µM | Reduction in the bioavailability of vericiguat ([2]; co-administration in fasting conditions of omeprazole (40 mg once daily) and magnesium/aluminum hydroxide (600/900 mg) relative to vericiguat alone): about 30% | Reduction of AUC of vericiguat [2, 6]: 32% | Reduction of Cmax of vericiguat [2, 6]: 49% | Cmax of vericiguat, point estimate of treatment ratio ([2]; with omeprazole 40 mg QD vs vericiguat 5 mg SD alone, fasting): 0.504 | AUC of vericiguat, point estimate of treatment ratio [3]: 0.980 | Cmax of vericiguat, point estimate of treatment ratio [3]: 1.009 | Decrease in AUC0–24 of vericiguat [4]: about 7% | Decrease in Cmax of vericiguat [4]: ~9% | IC50 (OAT3): > 5 µM | Increase in vericiguat exposure (AUC) ([5]; co-administration with ketoconazole 200 mg twice daily): 13% | AUC of vericiguat, point estimate of treatment ratio [5, 7]: 1.126 | Cmax of vericiguat, point estimate of treatment ratio [5, 7]: 1.109
Compound: COC(=O)Nc1c(N)nc(-c2nn(Cc3ccccc3F)c3ncc(F)cc23)nc1N [Vericiguat]
Permeability [1]: highly permeable | Solubility [1]: low-soluble
